Experimental data pooled from the literature.
Each line is one published result; the experiments were not run side by side.
Target: Dual specificity protein kinase CLK4 (CLK4, Homo sapiens, UniProt Q9HAZ1)

Compound	assay	setting	measurement	result
CCN(CC)CCNC(=O)c1c(C)[nH]c(/C=C2\C(=O)Nc3ccc(F)cc32)c1C	cell-free assay	0.5 µM	remaining signal	26.3%
CCCOc1ccc([C@@H]2[C@@H](C(=O)O)[C@H](c3ccc4c(c3)OCO4)CN2CC(=O)Nc2c(CC)cccc2CC)cc1	cell-free assay, competition with immobilised ligand	1 µM	remaining binding	89%
Cc1ccc(C(=O)Nc2ccc(CN3CCN(C)CC3)c(C(F)(F)F)c2)cc1C#Cc1cnc2cccnn12	enzyme activity, inhibitor	23.5 nM	remaining activity	54%
CCN1/C(=C/C(C)=O)Sc2ccc(OC)cc21	cell-free assay	0.5 µM	remaining signal	18.5%
CN(CCCC(F)(F)F)c1nccc(-c2cnn3ncccc23)n1	binding	1 µM	remaining binding	25%
Cc1ccc(NC(=O)c2ccc(C)c(C(F)(F)F)c2)cc1C#Cc1nn(C2CCC(O)CC2)c2ncnc(N)c12 (stereo not drawn)	cell-free assay	10 µM	remaining signal	58%
O=C1NC(=O)c2cc(Nc3ccc(F)cc3)c(Nc3ccc(F)cc3)cc21	cell-free assay	0.5 µM	remaining signal	88.6%
Cn1cnc(Br)c1C1=CN(c2ncnc3[nH]cnc23)CCS1	enzyme activity, inhibitor, radiometric	2 µM	inhibition	98.8%
CCCCN(CCCC)C(=O)CN1C[C@@H](c2cc(OC)c3c(c2)OCO3)[C@H](C(=O)O)[C@H]1CC(C)(C)CCC	cell-free assay, competition with immobilised ligand	1 µM	remaining binding	72.4%
Cn1cncc1C1=CN(c2ncnc3[nH]cnc23)CCS1	enzyme activity, inhibitor, radiometric	2 µM	inhibition	84.7%
O=C(CSc1nc2nccnc2c(=O)n1CCc1ccccc1)Nc1nccs1	enzyme activity, inhibitor	10 µM	inhibition	5%
Oc1ccc(-c2nc(-c3ccncc3)c(-c3ccc(F)cc3)[nH]2)cc1	cell-free assay	0.5 µM	remaining signal	106%
O=C(NC[C@@H]1[C@H]2CN(C(=O)OCc3cc(C(F)(F)F)cc(C(F)(F)F)c3)C[C@@H]12)c1ccc2[nH]nnc2c1	cell-free assay, competition with immobilised ligand	1 µM	remaining binding	98%
Cc1sc(C(=O)NC2COC2)cc1-n1cc(NC(=O)Nc2c(F)cccc2Cl)cn1	enzyme activity, inhibitor	10 µM	remaining activity	102%
CC(=O)Nc1c(C(C)=O)c(=O)n(C)c2nc(-c3ccc(Cl)cc3Cl)c(-c3ccc(Cl)cc3)cc12	cell-free assay, competition with immobilised ligand	1 µM	remaining binding	100%
Oc1cccc(-c2nc(N3CCOCC3)c3oc4ncccc4c3n2)c1	cell-free assay	0.5 µM	remaining signal	81.5%
COc1cc(Cl)c(C(=O)N[C@@H](CN[C@H]2CC[C@@H](N)CC2)Cc2ccc(C#N)cc2)cc1-c1ccc(CN[C@H](C)c2ccc(C)cc2)o1	enzyme activity, inhibitor	1 µM	remaining activity	103%
COc1cccc(CNC(=O)c2nc3scc(COCc4ccc(C(=O)O)cc4)c3c(=O)[nH]2)c1	cell-free assay, competition with immobilised ligand	1 µM	remaining binding	94.4%
COc1cc(-c2cc(-c3ccc(N4CCNCC4)cc3)cnc2C)cc(OC)c1OC	enzyme activity, inhibitor	1 µM	inhibition	7%
FC(F)(F)c1ccc2c(c1)nc(-c1cccnc1)n2C1CC1	cell-free assay, competition with immobilised ligand	1 µM	remaining binding	100%
CC(C)(C)c1nc2c(s1)c1nc(N)ncc1c1ccc(NS(=O)(=O)c3c(F)cccc3F)c(F)c12	enzyme activity, inhibitor, radiometric	1 µM	remaining activity	81%
